Data from PMC9435035 (ACS Omega, 2022).

Columns and labels:
α-glucosidase = α-glucosidase (Saccharomyces cerevisiae, UniProt P53341); test: α-glucosidase inhibitory activity; assay type: biochemical; details: read-out: glucosidase inhibition IC50 ± SEM; mean ± SEM
Balb/C mice = test: acute toxicity study in mice; assay type: in vivo
In short: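 Two-phase modified Lorke protocol in Balb/C mice (20–25 g), four per group. Phase 1: control given Tween-80 (2%); other groups received oral test compound at 100, 500 or 1000 mg/kg. Phase 2: oral doses of 1250, 1500 and 2000 mg/kg. Animals observed for the first 24 h, then daily for 2 weeks for diarrhea, convulsions, lethargy, sleeping, salivation and tremors, with mortality monitored.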

[1] = test system: overnight fasted normal rats; test: oral glucose tolerance test; assay type: in vivo, Wistar albino rats; details: OGTT, glucose 3 g/kg oral
[2] = test system: streptozotocin-induced diabetic Wistar rats; test: antidiabetic activity: blood glucose in STZ-induced diabetes; assay type: in vivo, Wistar albino rats
In short: (§1)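 Male Wistar albino rats (170–200 g, 8–10 weeks), fasted overnight, given STZ 50 mg/kg i.p. in 0.1 M citrate buffer, then 10% glucose for 3 days. Tail-vein glucose by glucometer at 72 h; >250 mg/dL counted as diabetic. Body weight and blood glucose on days 1, 7, 14, 21 and 28. Means ± SEM, one-way ANOVA with Dunnett's test.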

[3] = body weight of STZ-induced diabetic rats; assay type: in vivo, Wistar albino rats; details: for body weight, day 1: day 1, in g (unit assumed); for body weight, day 7: day 7, in g (unit assumed); for body weight, day 14: day 14, in g (unit assumed); for body weight, day 21: day 21, in g (unit assumed); for body weight, day 28: day 28, in g (unit assumed)
In short: as §1

[4] = test system: streptozotocin-induced diabetic Wistar rats; test: lipid profile in streptozotocin-induced diabetes; assay type: in vivo, Wistar albino rats; details: STZ-diabetic rats
In short: (§2)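 STZ-diabetic Wistar rats (n = 8 per group) received test compound at 10 or 20 mg/kg p.o., or glibenclamide 500 μg/kg p.o., once daily for 28 days; controls received vehicle. On day 28, rats were anesthetised with pentobarbital sodium (35 mg/kg) and blood was drawn by cardiac puncture. Serum ALP, SGPT, SGOT, LDL, HDL, TG, total cholesterol, creatinine and insulin were measured. Means ± SEM, one-way ANOVA with Dunnett's test.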

[5] = test system: streptozotocin-induced diabetic Wistar rats; test: serum profile; assay type: in vivo, Wistar albino rats; details: STZ-diabetic rats; for (ALP) IU / (SGOT) IU / (SGPT) IU: serum
In short: as §2

α-glucosidase, sequence (P53341 whole entry): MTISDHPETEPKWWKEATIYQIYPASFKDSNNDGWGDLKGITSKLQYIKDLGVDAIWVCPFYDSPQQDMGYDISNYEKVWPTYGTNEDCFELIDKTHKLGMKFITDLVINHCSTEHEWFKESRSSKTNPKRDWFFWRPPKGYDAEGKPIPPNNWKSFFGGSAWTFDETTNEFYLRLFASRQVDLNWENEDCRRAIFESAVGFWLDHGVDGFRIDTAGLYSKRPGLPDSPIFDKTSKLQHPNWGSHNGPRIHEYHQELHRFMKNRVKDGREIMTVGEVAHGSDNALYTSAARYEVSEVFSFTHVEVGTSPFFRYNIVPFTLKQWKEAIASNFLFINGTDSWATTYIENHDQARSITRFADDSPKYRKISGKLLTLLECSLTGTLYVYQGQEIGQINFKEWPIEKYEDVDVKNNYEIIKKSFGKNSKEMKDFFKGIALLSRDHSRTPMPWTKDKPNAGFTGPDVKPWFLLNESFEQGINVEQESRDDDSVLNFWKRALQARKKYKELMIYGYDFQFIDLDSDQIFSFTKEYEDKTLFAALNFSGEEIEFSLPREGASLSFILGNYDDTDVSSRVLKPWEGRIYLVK

1-Phenyl-3-(4-(4-(p-tolyl)-2,3-dihydrobenzo[b][1,5]thiazepin-2-yl)phenyl)prop-2-en-1-one [6B]
IC50 (α-glucosidase): 3.63 ± 0.36 µM | mortality (Balb/C mice; maximum oral dose of 2000 mg/kg (b.w.)): no mortality | toxic effects (diarrhea, convulsions, lethargy, sleeping, salivation, tremor) (Balb/C mice; oral up to 2000 mg/kg, observed daily for 2 weeks): no toxic effects | blood glucose level, 0 min ([1]; dose 10 mg/kg): 103.41 ± 4.05 mg/dL | blood glucose level, 30 min ([1]; dose 10 mg/kg): 125.39 ± 4.10 mg/dL | blood glucose level, 60 min ([1]; dose 10 mg/kg): 120.41 ± 4.81 mg/dL | blood glucose level, 90 min ([1]; dose 10 mg/kg): 112.61 ± 4.81 mg/dL | blood glucose level, 120 min ([1]; dose 10 mg/kg): 114.91 ± 4.59 mg/dL | blood glucose level, 0 min ([1]; dose 20 mg/kg): 100.93 ± 4.11 mg/dL | blood glucose level, 30 min ([1]; dose 20 mg/kg): 119.91 ± 4.62 mg/dL | blood glucose level, 60 min ([1]; dose 20 mg/kg): 121.66 ± 4.31 mg/dL | blood glucose level, 90 min ([1]; dose 20 mg/kg): 111.22 ± 4.21 mg/dL | blood glucose level, 120 min ([1]; dose 20 mg/kg): 109.78 ± 5.01 mg/dL | blood glucose level, day 1 ([2]; 10 mg/kg p.o. once daily): 381.40 ± 4.30 mg/dL | blood glucose level, day 7 ([2]; 10 mg/kg p.o. once daily, day 7, 10 mg/kg): 280.90 ± 4.66 mg/dL | blood glucose level, day 14 ([2]; 10 mg/kg p.o. once daily, day 14, 10 mg/kg): 205.31 ± 4.01 mg/dL | blood glucose level, day 21 ([2]; 10 mg/kg p.o. once daily, day 21, 10 mg/kg): 150.45 ± 4.92 mg/dL | blood glucose level, day 28 ([2]; 10 mg/kg p.o. once daily, day 28): 135.67 ± 3.89 mg/dL | blood glucose level, day 1 ([2]; 20 mg/kg p.o. once daily): 380.30 ± 4.78 mg/dL | blood glucose level, day 7 ([2]; 20 mg/kg p.o. once daily, day 7, 20 mg/kg): 228.44 ± 5.06 mg/dL | blood glucose level, day 14 ([2]; 20 mg/kg p.o. once daily, day 14, 20 mg/kg): 166.09 ± 4.46 mg/dL | blood glucose level, day 21 ([2]; 20 mg/kg p.o. once daily, day 21, 20 mg/kg): 129.71 ± 4.09 mg/dL | blood glucose level, day 28 ([2]; 20 mg/kg p.o. once daily, day 28, 20 mg/kg): 111.81 ± 4.08 mg/dL | body weight, day 1 ([3]; 10 mg/kg): 190.0 ± 3.98 | body weight, day 7 ([3]; 10 mg/kg): 182.5 ± 4.19 | body weight, day 14 ([3]; 10 mg/kg): 187.1 ± 4.88 | body weight, day 21 ([3]; 10 mg/kg): 183.4 ± 4.60 | body weight, day 28 ([3]; 10 mg/kg): 180.9 ± 4.23 | body weight, day 1 ([3]; 20 mg/kg): 194.1 ± 4.41 | body weight, day 7 ([3]; 20 mg/kg): 189.3 ± 4.61 | body weight, day 14 ([3]; 20 mg/kg): 190.3 ± 4.71 | body weight, day 21 ([3]; 20 mg/kg): 186.7 ± 3.96 | body weight, day 28 ([3]; 20 mg/kg): 184.3 ± 4.33 | LDL ([4]; 10 mg/kg for 28 days): 130.21 ± 3.99 mg/dL | TG ([4]; 10 mg/kg for 28 days): 145.21 ± 4.98 mg/dL | total CH ([4]; 10 mg/kg for 28 days): 151.07 ± 4.92 mg/dL | HDL ([4]; 10 mg/kg for 28 days, 10 mg/kg): 44.89 ± 3.01 mg/dL | LDL ([4]; 20 mg/kg for 28 days): 113.41 ± 4.71 mg/dL | TG ([4]; 20 mg/kg for 28 days): 116.82 ± 4.41 mg/dL | total CH ([4]; 20 mg/kg for 28 days): 137.11 ± 3.71 mg/dL | HDL ([4]; 20 mg/kg for 28 days, 20 mg/kg): 52.07 ± 2.69 mg/dL | insulin level ([5]; 10 mg/kg for 28 days): 0.658 ± 0.31 ng/mL | serum creatinine ([5]; 10 mg/kg for 28 days): 0.82 ± 0.22 mg/dL | (ALP) IU ([5]; 10 mg/kg for 28 days): 214.19 ± 4.11 IU | (SGOT) IU ([5]; 10 mg/kg for 28 days): 25.81 ± 2.16 IU | (SGPT) IU ([5]; 10 mg/kg for 28 days): 25.90 ± 2.11 IU | insulin level ([5]; 20 mg/kg for 28 days): 0.667 ± 0.40 ng/mL | serum creatinine ([5]; 20 mg/kg for 28 days): 0.75 ± 0.30 mg/dL | (ALP) IU ([5]; 20 mg/kg for 28 days): 204.71 ± 4.13 IU | (SGOT) IU ([5]; 20 mg/kg for 28 days): 22.31 ± 2.17 IU | (SGPT) IU ([5]; 20 mg/kg for 28 days): 23.01 ± 2.11 IU

2-(3-Methoxy-4-propoxyphenyl)-4-(p-tolyl)-2,3-dihydrobenzo[b][1,5]thiazepine [5B]
IC50 (α-glucosidase): 6.28 ± 0.71 µM

2-(4-Butoxy-3-methoxyphenyl)-4-(p-tolyl)-2,3-dihydrobenzo[b][1,5]thiazepine [9B]
IC50 (α-glucosidase): 8.56 ± 0.59 µM
